Assay results collected from several papers.
Target: Mitogen-activated protein kinase kinase kinase 9 (MAP3K9, Homo sapiens, UniProt P80192)

Compound	observed	mode	technique	tested at	quantity	result
Cc1c(C(=O)O)cc(-c2ccc(C3CCNCC3)cc2)c2ccc(-c3ccc(C(F)(F)F)cc3)cc12	binding		competition with immobilised ligand	1 µM	remaining binding	92%
NS(=O)(=O)c1ccc(CNc2nc(Nc3cccc(CN4CCOCC4)c3)ncc2C2CC2)cc1	enzyme activity	inhibitor	radiometric	1 µM	remaining activity	72%
CC/C(=N\NC(=O)NCc1cccc(O)c1)c1ccc(O)c(C)c1O	enzyme activity	inhibitor		0.1 µM	inhibition	5.1%
NS(=O)(=O)c1ccc(CNc2nc(Nc3cccc(NC(=O)N4CCCC4)c3)ncc2C2CC2)cc1	enzyme activity	inhibitor	radiometric	1 µM	remaining activity	89%
CN(c1ccnc(CNc2nc(Nc3ccc4c(c3)CC(=O)N4)ncc2C(F)(F)F)n1)S(C)(=O)=O	cell-free assay		competition with immobilised ligand	1 µM	remaining binding	41%
Cc1cc(NC(=O)c2cccc3cc(-c4cccc5[nH]nc(N)c45)ccc23)ccc1F	enzyme activity	inhibitor		0.1 µM	activity vs control	96%
CCOc1cc(-c2nncn2C)ccc1Nc1ncc2cc(C)nc(NCC(C)(C)C)c2n1	enzyme activity	inhibitor	FRET	1 µM	inhibition	38%
Cc1ccc(Nc2nccc(N(C)c3ccc4c(C)n(C)nc4c3)n2)cc1S(N)(=O)=O	enzyme activity	inhibitor		0.3 µM	inhibition	88%
Oc1cccc(-c2nc(N3CCOCC3)c3oc4ncccc4c3n2)c1	cell-free assay			0.5 µM	remaining signal	103%
Cc1nc(N2CC[C@@H](O)C2)ncc1-c1cc(C(F)(F)F)cc2[nH]ncc12	binding		competition with immobilised ligand	1 µM	remaining binding	100%
CNC(=O)c1cc(Oc2ccc(NC(=O)Nc3ccc(Cl)c(C(F)(F)F)c3)cc2)ccn1	enzyme activity	inhibitor		0.3 µM	inhibition	-6%
Cc1nn(CC(F)(F)F)cc1Nc1nccc(NCCCNC(=O)C2CCC2)n1	enzyme activity	inhibitor	radiometric	1 µM	remaining activity	85%
COc1cc(/C=C/C(=O)CC(=O)/C=C/c2ccc(O)c(OC)c2)ccc1O	enzyme activity	inhibitor		1 µM	activity vs control	14%
CO[C@H]1CC[C@H](CNc2ccc(S(=O)(=O)NC(=O)c3ccc(N4CCN(CC5=C(c6ccc(Cl)cc6)CC(C)(C)CC5)CC4)cc3Oc3cnc4[nH]ccc4c3)cc2[N+](=O)[O-])CC1	cell-free assay		competition with immobilised ligand	1 µM	remaining binding	84%
Cn1c(=O)n(-c2ccc(C(C)(C)C#N)cc2)c2c3cc(-c4cnc5ccccc5c4)ccc3ncc21	enzyme activity	inhibitor		10 µM	remaining activity	67%
CCCS(=O)(=O)Nc1ccc(F)c(C(=O)c2c[nH]c3ncc(-c4ccc(Cl)cc4)cc23)c1F	enzyme activity	inhibitor		1 µM	inhibition	< 10%
Brc1cnc(Nc2cccc(CN3CCOCC3)c2)nc1NCCc1c[nH]cn1	enzyme activity	inhibitor	radiometric	1 µM	remaining activity	-1%
O=C(O)[C@H]1[C@H](Cn2nnc3ccccc3c2=O)CC[C@@H]1C(=O)c1ccc(OCCC2CCOCC2)cc1	cell-free assay		competition with immobilised ligand	1 µM	remaining binding	81%
O=C(NCCCNc1nc(Nc2cccc(CN3CCOCC3)c2)ncc1C1CC1)C1CCC1	enzyme activity	inhibitor	radiometric	1 µM	remaining activity	19%
C=CC(=O)Nc1cc(Nc2nccc(Nc3cc(Cl)c(F)cc3C(C)(C)O)n2)c(OC)cc1N1CC[C@@H](N(C)C)C1	enzyme activity	inhibitor		1 µM	inhibition	33%
COc1cc2ncnc(Nc3ccc(Oc4ccccc4)cc3C)c2cc1OC	enzyme activity	inhibitor		1 µM	inhibition	9%
COc1cccc2c(NCc3ccccc3)nc(-n3c(N)nc4ccccc43)nc12	target engagement in cells	inhibitor	chemoproteomics	20 mM	inhibition	11.3%
N#CCCc1ccc2c(c1)-c1[nH]c3ccc([N+](=O)[O-])cc3c1CC(=O)N2	cell-free assay			0.5 µM	remaining signal	18.2%
C[C@H](c1ccnc(Nc2nc3ccc(-c4cc(N(C)C)ncn4)cc3[nH]2)c1)N1CCN(C(=O)CC(F)(F)F)CC1	cell-free assay		competition with immobilised ligand	0.1 µM	remaining binding	100%
Cc1nn(CC(F)(F)F)cc1Nc1nccc(NCCc2cnc[nH]2)n1	enzyme activity	inhibitor	radiometric	1 µM	remaining activity	77%
COc1cccc(CNC(=O)c2nc3scc(COCc4ccc(C(=O)O)cc4)c3c(=O)[nH]2)c1	cell-free assay		competition with immobilised ligand	1 µM	remaining binding	100%
NS(=O)(=O)c1ccc(CNc2ccnc(Nc3cccc(NC(=O)N4CCCC4)c3)n2)cc1	enzyme activity	inhibitor	radiometric	1 µM	remaining activity	86%
C#Cc1cccc(Nc2ncnc3cc(OCCOC)c(OCCOC)cc23)c1	cell-free assay			0.5 µM	remaining signal	111%
NS(=O)(=O)c1ccc(CNc2nc(Nc3cccc(NC(=O)N4CCCC4)c3)ncc2Br)cc1	enzyme activity	inhibitor	radiometric	1 µM	remaining activity	30%
CCC(=O)N[C@H]1CC[C@@H](C(=O)N(C)c2ccc(-c3nc4ccccc4o3)cc2)C1	cell-free assay		competition with immobilised ligand	1 µM	remaining binding	100%
